Active and inactive are the calls of the source. The rule behind the calls is not given here.
How the values were obtained:
Plasmodium falciparum [1] = test: Antiparasitic activity against late ring stage Plasmodium falciparum 3D7 infected in RBC at 50 to 100 uM after 60 hrs by ethidium bromide staining based flow cytometric analysis; assay type: functional
Outline: (§1)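 P. falciparum 3D7 cultures synchronized with 5% sorbitol; assay set at late ring stage, 2% hematocrit, 1% parasitemia. Compounds added at 50 and 100 μM (screen) or 5−100 μM (dose series). Parasitemia read by flow cytometry after 60 h (methods: 48 h into next cycle): ethidium bromide 10 μg/mL, 20 min, 37 °C; FL2-positive fraction of 100000 cells, uninfected RBCs as control. Triplicates.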

Heme [2] = test: Binding affinity to heme (unknown origin) assessed as reduction in heme to hemozoin conversion by Plasmodium falciparum HDP at 100 uM relative to control; design: scale not given: the % may be the effect or the level left
Outline: (§2)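 Heme-to-hemozoin conversion: heme (10 mM DMSO stock) at 300 μM with 0.5 μM recombinant PfHDP in 500 mM sodium acetate pH 5.2, 4 h at 37 °C. Stopped with SDS. Pellet washed in 2.5% SDS and in 50 mM bicarbonate pH 9.1 to strip free heme. Hemozoin dissolved in 0.1N NaOH/2.5% SDS, read at 405 nm. Triplicates.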

Heme [3] = test: Binding affinity to heme (unknown origin) at 20 uM by SORET assay
Outline: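 Soret titration: 20 μM peptide in 100 mM sodium acetate pH 5.2; heme added in 3 μM increments. Spectrum recorded after each addition; change in absorbance at 400 nm plotted against heme concentration. Alanine-substituted peptide served as control.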

Heme [4] = test: Binding affinity to heme (unknown origin) assessed as reduction in heme to hemozoin conversion by Plasmodium falciparum HDP; outline: as §2
[5] = Inhibition of wild type Plasmodium falciparum HDP binding to hemoglobin at 0.5 to 100 uM preincubated for 30 min followed by HDP addition measured after 1 hr by ELISA
Outline: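 ELISA competition: 400 ng hemoglobin preincubated with varying peptide concentrations for 30 min at 37 °C, then added to wells coated overnight at 4 °C with 200 ng recombinant PfHDP and blocked with 3% BSA. Detection with anti-Hb (1:500), then HRP anti-rabbit (1:5000) for 1 h, OPD substrate, absorbance 490 nm. Control peptide included.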

Plasmodium falciparum [6] = test: Antiplasmodial activity against late trophozoite stage of Plasmodium falciparum 3D7 infected in RBC assessed as gross deformaties in food vacuole at 50 to 100 uM after 12 hrs by giemsa staining based microscopic analysis; assay type: functional
Outline: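 Sorbitol-synchronized 3D7 late-ring cultures at 2% hematocrit and 1% parasitemia were given peptide at 50−100 μM. After 12 h, at the late trophozoite stage, Giemsa-stained smears were examined by microscopy for food vacuole morphology.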

Plasmodium falciparum [7] = test: Growth inhibition of late ring stage Plasmodium falciparum 3D7 infected in RBC after 60 hrs by e thidium bromidestaining based flow cytometric analysis; assay type: functional; outline: as §1
[8] = Stability of the compound under freezing condition; assay type: physicochemical
[9] = target: T1, Heme ligase (Plasmodium falciparum (isolate 3D7)) (UniProt Q8IL04); conditions: Plasmodium falciparum 3D7; 50 uM
T1 sequence (whole entry): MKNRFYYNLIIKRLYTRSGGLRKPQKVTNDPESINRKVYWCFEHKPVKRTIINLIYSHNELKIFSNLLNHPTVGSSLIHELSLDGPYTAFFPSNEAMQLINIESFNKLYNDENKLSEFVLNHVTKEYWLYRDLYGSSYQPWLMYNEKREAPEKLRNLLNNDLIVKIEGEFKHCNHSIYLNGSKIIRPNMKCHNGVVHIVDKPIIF

Heme ligase = target: T2, Heme ligase (Plasmodium falciparum (isolate 3D7), UniProt Q8IL04); test: Binding affinity to Plasmodium falciparum 3D7 HDP assessed as equilibrium dissociation constant by SPR assay
T2 sequence (Q8IL04 whole entry): T1 sequence (whole entry)
Outline: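 Recombinant Pf HDP immobilised (>9500 RU) on a CM5 chip from 10 mM sodium acetate pH 4.0, then ethanolamine-blocked. Ligand was diluted from a 10 mM DMSO stock to 200 μM (2% DMSO), and a concentration series was made in PBS pH 7.4 running buffer with 2% DMSO and 0.05% P20. Eight-point DMSO solvent correction, glycine pH 2.5 regeneration, 25 °C, kinetic fit.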

[10] = target: T1, Heme ligase (Plasmodium falciparum (isolate 3D7))

Compound	Stability [8]	Activity (Plasmodium falciparum [1])	growth inhibition (GI) (Plasmodium falciparum [7])	also measured
NS(=O)(=O)c1cccc(-c2ccc(C3Nc4ccccc4-c4nc5ccccc5n43)o2)c1 (centres undefined)	–	Active	–	–
H-GEFKHCNHSIYLNG-OH	–	–	–	Activity (Heme [2]): > 75%; Activity (Heme [3]): Active; Activity (Heme [4]): Dose-dependent effect
H-LRNLLNNDLIVKIEGEFKH-OH	–	–	–	inhibition [5]: Active; Activity (Plasmodium falciparum [6]): Active
O=C(CCn1c(=O)oc2ccccc21)Nc1cc(C(F)(F)F)cc(C(F)(F)F)c1	–	Active	–	–
O=C(c1cccs1)c1nn(-c2ccccc2)c2nc(=O)cc(-c3ccccc3)n12	Unstable	Active	Dose-dependent effect	–
H-MKCHNGVVHIVD-OH	–	–	–	Activity (Heme [2]): > 75%; Activity (Heme [3]): Active; Activity (Heme [4]): Dose-dependent effect
FC(F)(F)c1cccc(N2CCN(C3=Cc4ccccc4CC3)CC2)c1	Stable	Active	Dose-dependent effect	inhibition [9]: 31%; Kd (Heme ligase): 2.96 µM; Ka [10]: 3.37 ×10⁵ /M; IC50 (Plasmodium falciparum [7]; 3D7, 60 h): 59.6 µM
H-LHRKNFLELGNENIDKL-OH	–	–	–	inhibition [5]: inactive
O=c1oc2ccccc2c2c1C(c1cccc([N+](=O)[O-])c1)c1c(c3ccccc3oc1=O)O2	–	Active	–	–
H-GEFKAAAASIYLNG-OH	–	–	–	Activity (Heme [3]): Active
Cc1cc(=O)oc2cc(NS(=O)(=O)c3cccc4nonc34)ccc12	–	Active	–	–
C(=C1/c2ccccc2-c2c1ccc1ccccc21)/c1cc2c3c(cccc3c1)-c1ccccc1-2	–	Active	–	–
COc1ccc(Oc2ccc(C(F)(F)F)cc2NS(=O)(=O)c2cccc3nonc23)cc1	–	Active	–	–
N#Cc1cc(Cc2ccc3c(ccc4ccccc43)c2C#N)cc2c1ccc1ccccc12	–	Active	–	–

Second part, led by results:

Stability [8]	Compound	Activity (Plasmodium falciparum [1])	growth inhibition (GI) (Plasmodium falciparum [7])	also measured
Unstable	O=C(NNC(=O)C1c2ccccc2Oc2ccccc21)c1cccc(C(F)(F)F)c1	Active	Dose-dependent effect	–
Unstable	O=[N+]([O-])c1ccc(N/N=C2/C(=C/c3cccc4ccccc34)CCc3ccccc32)c([N+](=O)[O-])c1	Active	Dose-dependent effect	–
Unstable	Cc1ccc(-n2nnnc2SCc2nc(-c3cccc([N+](=O)[O-])c3)no2)c(C)c1	Active	Dose-dependent effect	–
Unstable	Cc1ccc(Oc2ncccc2NC(=O)c2ccc3c(c2)OCCCO3)c2c1CCC2	Active	Dose-dependent effect	–

Source: ChEMBL document CHEMBL4028863, “Exploring Heme and Hemoglobin Binding Regions of Plasmodium Heme Detoxification Protein for New Antimalarial Discovery” (J Med Chem, 2017)
